The data set in a line: Toxicity liver stage against HepG2, at 10uM. Conditions: human, HepG2-A16-CD81EGFP cells; read-out: INHIBITION
The format is cell-based. The arrangement: test concentration 10 uM, cell line HepG2-A16-CD81EGFP. The essentials:
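Uninfected HepG2-A16-CD81EGFP cells, 3 × 10^3 per well, 1536-well, plated on prespotted compound at 10 μM final, parasite-free screening media added to match infected plates; puromycin 10 μM positive, DMSO 0.5% negative; run in parallel with 48 h PbLuc assay at 37 °C, 5% CO2; viability by CellTiter-Glo luminescence, normalized to controls.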
In the case of `CCc1noc(CN2CCN(C(=O)C3CC3)CC2)n1`, the cytotoxicity at 10 µM was -1.88%.

As for `Cc1nccn1-c1cc(CNS(=O)(=O)N2CCCC(C)C2)ccn1` (configuration not stated), the cytotoxicity at 10 µM is -2.42%. As to `Cc1cc(CNC(=O)c2ccc(C(C)N3CCCCC3)o2)[nH]n1` (configuration not stated), the cytotoxicity at 10 µM was -12.6%. To `COCCN(CC(C)C)C(=O)c1cccc(Nc2cnccn2)c1` belongs -9.59%. In the case of `CCOCCN1CCN(CC(=O)NC2(C#N)CCCC2)CC1C` (configuration not stated), the cytotoxicity at 10 µM worked out at 5.33%.

For the molecule `Cc1cc(C(=O)NCc2ccnc(N3CCN(C)CC3)c2)no1`, the cytotoxicity at 10 µM was -6.63%. Next, `N#Cc1ccc(CN2C[C@@H](F)[C@@H](OCc3nc4cnccc4[nH]3)C2)cc1`: -3.67%. Consider `COc1ccc(CNC(=O)NC2CCN(c3ccccc3)C2=O)cc1` (configuration not stated), for which the cytotoxicity at 10 µM is -2.98%.

Take `O=C(CCC1CCN(C(=O)c2cc[nH]c2)CC1)NCc1cccc(Cl)c1`: the cytotoxicity at 10 µM was -2.11%.

`CN1CCN(C(=O)c2cnc3c(cnn3C3CCCC3)c2)CC1`: the cytotoxicity at 10 µM is -14.6%.

`Cc1ccc(-c2noc(CCC(=O)NC(C)Cn3cccn3)n2)cc1` (configuration not stated): the cytotoxicity at 10 µM is 8.41%. Turning to `O=C(Cc1ccccc1)N1CCC2(CC(=O)N(c3ccsc3)C2)C1` (configuration not stated), the cytotoxicity at 10 µM was -10.2%. For `Cc1cnn(CCNCC(O)c2ccc(S(C)(=O)=O)cc2)c1` (configuration not stated), the cytotoxicity at 10 µM came out at 1.1%. In the case of `c1ccc(CN2CCC(NCCSc3ncn[nH]3)C2)cc1` (configuration not stated), the cytotoxicity at 10 µM was -2.76%.

For the molecule `NCCSc1nccc(-c2cnc(C3CC3)nc2-c2ccco2)n1`, the cytotoxicity at 10 µM was -7.19%. On to `CS(=O)(=O)NC1CCN(C(=O)COCc2ccccc2)CC1`, for which the cytotoxicity at 10 µM was -8.61%. On to `O=c1[nH]c2ccc(S(=O)(=O)N(CCO)Cc3ccncc3)cc2[nH]1`, for which the cytotoxicity at 10 µM worked out at 1.07%. As to `CCC(CO)N(Cc1ccco1)C(=O)c1ccccc1NC` (configuration not stated), the cytotoxicity at 10 µM was 2.1%. To `NC(=O)CN(C(=O)C1Cc2cc(Cl)ccc2O1)C1CCCC1` (configuration not stated) belongs 10.1%; to `Cc1ccc(CNC(=O)NCC(=O)N2CCCC2)c(N2CCCC2)c1`, 5.84%. As for `Cn1cc(C(=O)NC(Cn2cccn2)C(C)(C)C)cn1` (configuration not stated), the cytotoxicity at 10 µM is -6.36%.

`CN(Cc1nc(C2CC2)no1)C(=O)c1cccc(CC2CCNCC2)c1`: the cytotoxicity at 10 µM worked out at 2.74%.

For the molecule `CNC(=O)c1ccc2c(c1)C1(CCN(CCOC)CC1)C(=O)N2`, the cytotoxicity at 10 µM is -1.92%.

For the molecule `Cn1[nH]c(CNc2cccc(Cl)c2)nc1=O`, the cytotoxicity at 10 µM is -0.165%. For `CSc1ccsc1C(=O)NS(=O)(=O)c1cccc(C#N)c1`, the cytotoxicity at 10 µM worked out at 7.49%.

Consider `CCc1ccc(CN2CCN(C)c3ncccc3C2)o1`, for which the cytotoxicity at 10 µM turned out to be 3.78%.

Consider `COc1cccc(Nc2nc(C3CCCNC3)c3sc(C)c(C)n23)c1` (configuration not stated), for which the cytotoxicity at 10 µM was -4.93%. Take `c1cncc(C(Cn2cnnc2)N2CCOCC2)c1` (configuration not stated): the cytotoxicity at 10 µM is -5.11%. On to `Cc1cn[nH]c1C1COCCN1Cc1ccsc1` (configuration not stated), for which the cytotoxicity at 10 µM turned out to be 2.56%. Take `COc1nc2c(cc1C(=O)N(C)Cc1n[nH]c3c1CCCC3)CCC2`: the cytotoxicity at 10 µM was -1.89%.

Regarding `COc1ccc(CN(C)C(=O)c2nnc(CN(C)C)o2)cc1`, the cytotoxicity at 10 µM is -3.42%.

As for `CC(CNC(=O)Nc1cn[nH]c1)N1CCc2ccccc2C1` (configuration not stated), the cytotoxicity at 10 µM was -0.289%.

For `CC(C)CC(=O)Nc1cccc(CNCc2cccs2)c1`, the cytotoxicity at 10 µM was determined as 0.25%.

In the case of `Cn1ccc(C(=O)NCc2ccc(N3CCCCCC3)nc2)cc1=O`, the cytotoxicity at 10 µM was -3.18%. As to `O=C(O)CCc1ccc(S(=O)(=O)Nc2cnn(CC3CC3)c2)cc1`, the cytotoxicity at 10 µM was -8.35%. For `O=C(c1nn[nH]c1Nc1ccc(Cl)cc1)N1CCSCC1`, the cytotoxicity at 10 µM amounted to 4.67%.

For `O=C(C[C@@H]1COC[C@H]2CN(C(=O)c3ccccn3)C[C@@H]12)N1CCCC1`, the cytotoxicity at 10 µM is -104%.

For the molecule `Cc1nc(N2CCCCC2)ncc1-c1cc(=O)[nH]c(N2CCCC2)n1`, the cytotoxicity at 10 µM is 1%.

`CC(=O)N1CC(C)CN(C(=O)c2cccnc2C)c2ccccc21` (configuration not stated): the cytotoxicity at 10 µM is 6.45%.

For the molecule `CCc1nc(C2CCCN2CCc2cccs2)no1` (configuration not stated), the cytotoxicity at 10 µM is -108%.

Regarding `CCN(Cc1cc(F)c(OC)c(Cl)c1)Cc1noc(CC(C)C)n1`, the cytotoxicity at 10 µM was -2.84%. Next, `Cn1ccnc1-c1cccc(NC(=O)NCCCO)c1`: -6.77%. To `CC(C)(C)Nc1nc(-c2cccnc2)c(-c2ccnc(NCCO)n2)s1` belongs -5.64%; to `O=C([C@@H]1CC[C@@H]2[C@@H](CCN2c2ncccn2)O1)N1CCCO1`, 8.79%. As for `COc1cc(NC(=O)c2ccc(CN3CC[C@H](O)C3)cc2)cc(OC)c1`, the cytotoxicity at 10 µM amounted to 10.5%. Take `CN(C)C(=O)CS(=O)(=O)Cc1cc(Cl)c2c(c1)OCCO2`: the cytotoxicity at 10 µM came to 1.38%. In the case of `CN(C)CCNC(=O)c1ccccc1NC(=O)c1cc(Cl)ccc1Cl`, the cytotoxicity at 10 µM was -1.02%. To `O=C(NCc1ccccc1Cn1ccnc1)N1CCOCC1` belongs 0.84%. On to `Cc1cnn(CC2CN(Cc3nc(C4CC4)no3)CCO2)c1` (configuration not stated), for which the cytotoxicity at 10 µM was -4.26%. To `COCCCNC(=O)CCn1ncc2c(Cl)cccc21` belongs 7.72%. To `Cc1cc(S(=O)(=O)N2CCCc3ccccc32)sc1C(=O)O` belongs -13.5%; to `COc1c(Br)cc(Br)cc1CNC(C)Cn1cccn1` (configuration not stated), 3.64%. Turning to `COC(=O)CNC(=O)c1cc(-c2ccccc2)nc2ncnn12`, the cytotoxicity at 10 µM was -5.07%.

For `CC(C)S(=O)(=O)CCN1CCc2c(ncn2C2CC2)C1`, the cytotoxicity at 10 µM is -13.9%. Consider `N[C@@H](Cc1ccccc1)c1nnc(S(=O)(=O)Cc2ccccc2)o1`, for which the cytotoxicity at 10 µM is 13.3%. To `CC(C)(C)CC(=O)N[C@@H]1CO[C@H](CNC(=O)c2ccncc2)[C@H]1O` belongs -3.81%; to `Cc1ccc(CN2CCC(n3cc(C(O)c4ccccc4)nn3)CC2)o1` (configuration not stated), 2.11%; to `Cc1nnc(SCCNc2cc(C3CC3)ncn2)s1`, -6.67%. `Cc1ccc(C(=O)N2CC[C@H]3[C@H]2CCN3CC2CCOCC2)cn1`: the cytotoxicity at 10 µM is -73.3%. On to `O=C(c1ccc(F)c(F)c1)N1CCC[C@]2(C[C@@H](OCC3CC3)CO2)C1`, for which the cytotoxicity at 10 µM was -70.1%.

Regarding `Cc1cnn(CC2CN(c3cnc4ccccc4n3)CCO2)c1` (configuration not stated), the cytotoxicity at 10 µM stood at 2.02%. With `CCCn1nc2c(cc1=O)CN(Cc1nc(-c3ccco3)no1)CC2`, the cytotoxicity at 10 µM is -7.69%. To `COc1c(Br)c(C(=O)NC2CCCC2)nn1C` belongs 6.44%; to `CC(C)(C)OC(=O)N1CCC[C@H](NCC2CCOCC2)C1`, -0.678%; to `CC(NC(=O)c1ccoc1)C(=O)N(C)Cc1ccsc1` (configuration not stated), -1.77%. As for `Cc1ccc(S(=O)(=O)N2C[C@H]3C[C@H](NC(=O)c4cnn(C)c4)[C@H]3C2)cc1`, the cytotoxicity at 10 µM was 76.4%. For the molecule `CN(C)C[C@@H]1C[C@@H]2CN(Cc3nccn3C)CC[C@@H]2N1CC1CC1`, the cytotoxicity at 10 µM is -101%. On to `COc1ccc(-c2nccn2C[C@@H]2CCCN3CCCC[C@H]23)cc1`, for which the cytotoxicity at 10 µM turned out to be 4.71%. Regarding `Cc1cccc(C(CNC(=O)NCc2cc[nH]n2)N2CCOCC2)c1` (configuration not stated), the cytotoxicity at 10 µM was -9.19%. In the case of `Cc1csc(N2CCCN(C(=O)c3cccs3)CC2)n1`, the cytotoxicity at 10 µM is -8.08%.

`CN1CCN(c2nc(-c3cnn(C)c3)cs2)CC1`: the cytotoxicity at 10 µM was -0.186%. As to `Cc1nn(C)c(N(C)C)c1CNCc1ccccc1CN(C)C`, the cytotoxicity at 10 µM was -0.553%. Take `CCOc1ncccc1CNC(=O)c1cccc(C)n1`: the cytotoxicity at 10 µM is -2.42%. As for `CCN(C(=O)CCCOc1ccccc1F)c1ccncc1`, the cytotoxicity at 10 µM was -5.69%. With `CCOc1ccc(NC(=O)c2[nH]c(C)cc2C)cc1CO`, the cytotoxicity at 10 µM is 21.3%. `O=c1n(Cc2ccc(C(F)(F)F)cc2)nc2ncccn12`: the cytotoxicity at 10 µM was -4.06%. For `Cc1ncc2c(n1)CN(Cc1ncc(C(C)(C)C)o1)CC2`, the cytotoxicity at 10 µM came out at 0.96%. Turning to `CN1C(=O)CCC12CCN(S(=O)(=O)c1ccccc1)CC2`, the cytotoxicity at 10 µM is -9.75%.

In the case of `COC(=O)Cn1c(=O)cc(C(F)F)c2c(C)nn(CC(F)F)c21`, the cytotoxicity at 10 µM was 6.2%.

On to `CC(CNC(=O)CCc1ccccn1)c1ccsc1` (configuration not stated), for which the cytotoxicity at 10 µM was -3.3%. Next, `CC(=O)c1cnc(N(C)Cc2cnc3ccccc3n2)nc1C`: 2.4%; `CCNC(=O)NC[C@H]1Cn2c(-c3ccccc3)cnc2CO1`: -2.12%; `COCc1nc2cc(NCc3nc(C)cs3)ccc2o1`: -2.57%. To `CCc1ocnc1C(=O)N1CCCC(n2nc(C)nc2C)C1` (configuration not stated) belongs -11.5%; to `Cc1cc(C)n(C2CN(Cc3noc(-c4ccccc4)n3)C2)n1`, -12.8%; to `CN(C(=O)CCNC(=O)NC1CCCCC1)c1ccccc1`, -0.575%. In the case of `CCOCC1CN(C(=O)COc2ccccc2)Cc2cn(C)nc21` (configuration not stated), the cytotoxicity at 10 µM worked out at 9.08%. Consider `COc1cccc(Cn2ncnc2COC(C)C)c1`, for which the cytotoxicity at 10 µM is -5.62%. For the molecule `COc1ccccc1CC1CCCN(CCC#N)C1` (configuration not stated), the cytotoxicity at 10 µM was 1.73%. `CC(C)N(CC(N)=O)Cc1cccc(Br)c1`: the cytotoxicity at 10 µM is -6.93%. As to `Cc1c(-c2n[nH]c3c2CN(CC2CCOC2)CC3)cccc1C(F)(F)F` (configuration not stated), the cytotoxicity at 10 µM is -43.2%.

`NC(=O)C(CNC(=O)COCC(F)(F)F)Cc1ccc(F)cc1` (configuration not stated): the cytotoxicity at 10 µM was -5.36%. On to `CCc1noc(C2CCCCN2C(=O)c2cccs2)n1` (configuration not stated), for which the cytotoxicity at 10 µM was found to be 6.5%. Take `COCCS(=O)(=O)N(Cc1cscn1)c1ccccc1`: the cytotoxicity at 10 µM was -3.3%.

For the molecule `CCOCC1c2c(cnn2CC2CC2)CCN1Cc1nccs1` (configuration not stated), the cytotoxicity at 10 µM stood at 85.9%. Take `c1cc(CCN2CCC(NCc3ccsc3)CC2)ccn1`: the cytotoxicity at 10 µM was -11%. Regarding `CC(C)(O)CN1CC(C)(C)CN(C(=O)CCc2ccccc2)CC1=O`, the cytotoxicity at 10 µM is 2.37%.
